Experimental findings from ChEMBL document CHEMBL4130456 (ACS Med Chem Lett, 2017) are described below.

≈ marks a conversion by molar mass, not a printed value.

Data set [1] can be described thus: Intrinsic clearance in rat liver microsomes assessed per mg protein. Type of data set: ADME, microsome. The following applies: read-out: CLH. In general terms: Liver microsomes are a subcellular fraction often used to study metabolism.
Data set [2] has as its target T1, Phosphatidylinositol 4,5-bisphosphate 3-kinase catalytic subunit beta isoform (Homo sapiens, UniProt P42338). Nature of the data set: Inhibition of recombinant human myristoylated PI3Kbeta catalytic domain expressed in Rat1 cells assessed as reduction in Akt phosphorylation at […] residue after 1 hr by alpha screen Surefire assay. Type of data set: cell-based. On the technique in general: In Alpha technology, singlet oxygen from a donor bead excites a nearby acceptor bead.

Data set [3] has as its target T1, Phosphatidylinositol 4,5-bisphosphate 3-kinase catalytic subunit beta isoform. Put plainly: Inhibition of recombinant PI3Kbeta (unknown origin) using phosphatidyl inositol/n-Octyl-glucoside as substrate measured after 60 mins by KinaseGlo assay.
In data set [4] the target is T2, Phosphatidylinositol 4,5-bisphosphate 3-kinase catalytic subunit alpha isoform (Homo sapiens, UniProt P42336). Nature of the data set: Inhibition of recombinant human myristoylated PI3Kalpha catalytic domain expressed in Rat1 cells assessed as reduction in Akt phosphorylation at […] residue after 1 hr by alpha screen Surefire assay. Type of data set: cell-based.
T2 sequence (P42336 whole entry, the tested form may be a part, canonical isoform): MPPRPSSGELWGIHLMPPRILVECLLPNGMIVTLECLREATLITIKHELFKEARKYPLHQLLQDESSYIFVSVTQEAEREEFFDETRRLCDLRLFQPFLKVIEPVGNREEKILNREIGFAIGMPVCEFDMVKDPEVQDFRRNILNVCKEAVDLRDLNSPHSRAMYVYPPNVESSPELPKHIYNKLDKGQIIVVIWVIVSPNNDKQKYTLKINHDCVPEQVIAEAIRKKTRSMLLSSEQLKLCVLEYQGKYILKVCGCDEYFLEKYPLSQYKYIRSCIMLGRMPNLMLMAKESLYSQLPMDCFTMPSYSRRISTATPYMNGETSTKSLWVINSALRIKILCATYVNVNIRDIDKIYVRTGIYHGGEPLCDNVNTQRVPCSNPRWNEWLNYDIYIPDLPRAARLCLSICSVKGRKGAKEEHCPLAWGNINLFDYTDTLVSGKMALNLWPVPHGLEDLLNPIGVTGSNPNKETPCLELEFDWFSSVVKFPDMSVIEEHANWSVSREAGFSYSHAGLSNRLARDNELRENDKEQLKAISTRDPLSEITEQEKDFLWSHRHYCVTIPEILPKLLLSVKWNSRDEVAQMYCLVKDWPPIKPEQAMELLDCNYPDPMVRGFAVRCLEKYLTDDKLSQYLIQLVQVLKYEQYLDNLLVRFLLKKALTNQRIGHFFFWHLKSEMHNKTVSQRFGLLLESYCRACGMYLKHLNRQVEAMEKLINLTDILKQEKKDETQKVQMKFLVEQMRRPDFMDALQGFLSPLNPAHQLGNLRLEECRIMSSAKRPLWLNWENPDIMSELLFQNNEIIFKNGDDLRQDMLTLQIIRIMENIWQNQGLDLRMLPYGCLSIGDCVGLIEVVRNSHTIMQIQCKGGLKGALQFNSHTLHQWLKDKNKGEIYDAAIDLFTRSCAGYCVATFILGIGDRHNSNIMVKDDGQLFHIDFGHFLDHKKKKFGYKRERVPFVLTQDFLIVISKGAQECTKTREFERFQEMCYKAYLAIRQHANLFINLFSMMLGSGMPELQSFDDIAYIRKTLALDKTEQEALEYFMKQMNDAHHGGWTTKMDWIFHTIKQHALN

Data set [5] concerns the target T3, Phosphatidylinositol 4,5-bisphosphate 3-kinase catalytic subunit delta isoform (Mus musculus, UniProt O35904).
T3 sequence (O35904 whole entry): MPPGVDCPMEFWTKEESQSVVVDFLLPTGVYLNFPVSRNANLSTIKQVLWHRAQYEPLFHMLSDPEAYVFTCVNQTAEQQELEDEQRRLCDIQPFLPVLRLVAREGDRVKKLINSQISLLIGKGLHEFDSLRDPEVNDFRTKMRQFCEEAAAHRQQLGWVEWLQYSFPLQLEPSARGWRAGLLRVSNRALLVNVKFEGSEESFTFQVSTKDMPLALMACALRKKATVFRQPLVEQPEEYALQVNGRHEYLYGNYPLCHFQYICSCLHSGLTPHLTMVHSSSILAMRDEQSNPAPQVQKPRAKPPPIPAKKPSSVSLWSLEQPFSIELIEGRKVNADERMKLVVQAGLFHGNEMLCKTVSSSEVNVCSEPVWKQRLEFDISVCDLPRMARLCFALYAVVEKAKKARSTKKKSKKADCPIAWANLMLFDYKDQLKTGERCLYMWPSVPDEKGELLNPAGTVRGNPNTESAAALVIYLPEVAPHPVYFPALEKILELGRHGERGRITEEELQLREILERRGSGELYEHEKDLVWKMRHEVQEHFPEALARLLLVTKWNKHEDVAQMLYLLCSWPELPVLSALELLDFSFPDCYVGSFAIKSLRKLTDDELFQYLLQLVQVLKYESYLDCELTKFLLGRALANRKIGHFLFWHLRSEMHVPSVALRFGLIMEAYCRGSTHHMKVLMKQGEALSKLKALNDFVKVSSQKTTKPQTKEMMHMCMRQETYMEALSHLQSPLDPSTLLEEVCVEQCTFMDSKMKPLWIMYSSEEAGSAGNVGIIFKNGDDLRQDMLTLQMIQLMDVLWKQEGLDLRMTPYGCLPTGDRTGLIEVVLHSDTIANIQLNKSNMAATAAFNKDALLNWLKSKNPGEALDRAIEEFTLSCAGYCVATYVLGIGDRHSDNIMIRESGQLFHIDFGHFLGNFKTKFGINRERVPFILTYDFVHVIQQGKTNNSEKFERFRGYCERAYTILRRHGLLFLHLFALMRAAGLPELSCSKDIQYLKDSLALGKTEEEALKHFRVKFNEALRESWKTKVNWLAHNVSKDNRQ
Nature of the data set: Inhibition of PI3Kdelta in Balb/c mouse splenocytes assessed as reduction in anti-IgM stimulated CD86 expression pretreated for 1 hr followed by anti-IgM stimulation after 24 hrs by flow cytometric analysis. Type of data set: cell-based.

A short description of data set [6]: Inhibition of PI3Kdelta in 50% rat blood assessed as reduction in anti-IgM stimulated CD86 expression pretreated for 1 hr followed by anti-IgM stimulation after 24 hrs by flow cytometric analysis. In outline:
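Rat 50% whole blood; B cells stimulated with anti-IgM/IL-4; readouts pAKT or CD86.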
A general note: Flow cytometry measures light scatter and fluorescence of single cells or particles in a stream.

Data set [7] in a line: Equilibrium solubility of the compound at pH 6.8 by LC-MS/MS analysis. Type of data set: physicochemical. As to conditions: buffer. In outline: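 High-throughput equilibrium solubility at pH 6.8, reported in mM.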
For data set [8], the target named is Phosphatidylinositol 4,5-bisphosphate 3-kinase catalytic subunit gamma isoform (Homo sapiens, UniProt P48736). Put plainly: Inhibition of PI3Kgamma (unknown origin) using phosphatidyl inositol as substrate measured after 30 mins by Alexa Fluor647-labelled ADP tracer based TR-FRET assay.
Sequence of Phosphatidylinositol 4,5-bisphosphate 3-kinase catalytic subunit gamma isoform (P48736 whole entry, canonical isoform): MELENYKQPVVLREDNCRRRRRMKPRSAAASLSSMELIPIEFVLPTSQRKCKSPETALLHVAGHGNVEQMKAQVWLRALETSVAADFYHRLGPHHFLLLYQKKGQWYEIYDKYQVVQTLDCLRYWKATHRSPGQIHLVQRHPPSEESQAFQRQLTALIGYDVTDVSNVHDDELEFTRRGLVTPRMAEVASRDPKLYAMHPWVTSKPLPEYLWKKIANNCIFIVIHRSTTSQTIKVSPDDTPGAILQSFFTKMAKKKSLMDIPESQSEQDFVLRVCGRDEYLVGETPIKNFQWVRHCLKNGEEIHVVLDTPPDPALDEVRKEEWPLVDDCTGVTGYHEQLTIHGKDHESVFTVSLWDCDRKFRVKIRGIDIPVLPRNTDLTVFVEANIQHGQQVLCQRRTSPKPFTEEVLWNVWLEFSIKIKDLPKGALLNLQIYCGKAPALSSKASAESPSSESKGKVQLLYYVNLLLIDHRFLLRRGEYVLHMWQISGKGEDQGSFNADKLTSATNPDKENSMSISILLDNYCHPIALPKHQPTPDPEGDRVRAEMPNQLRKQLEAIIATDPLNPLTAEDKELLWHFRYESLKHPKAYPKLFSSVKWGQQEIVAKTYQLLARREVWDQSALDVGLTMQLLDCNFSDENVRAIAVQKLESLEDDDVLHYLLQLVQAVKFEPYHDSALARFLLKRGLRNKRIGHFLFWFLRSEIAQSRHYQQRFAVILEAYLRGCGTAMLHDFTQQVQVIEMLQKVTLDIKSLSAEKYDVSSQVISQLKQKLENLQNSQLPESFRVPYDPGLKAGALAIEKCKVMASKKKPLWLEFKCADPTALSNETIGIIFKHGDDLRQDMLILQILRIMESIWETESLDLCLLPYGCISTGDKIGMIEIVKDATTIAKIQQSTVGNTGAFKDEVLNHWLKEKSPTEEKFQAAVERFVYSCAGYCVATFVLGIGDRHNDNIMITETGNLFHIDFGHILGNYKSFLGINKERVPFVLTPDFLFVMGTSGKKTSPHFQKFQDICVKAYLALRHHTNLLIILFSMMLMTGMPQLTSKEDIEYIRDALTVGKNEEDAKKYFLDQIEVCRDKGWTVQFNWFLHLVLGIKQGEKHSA
Data set [9] addresses T4, Phosphatidylinositol 4,5-bisphosphate 3-kinase catalytic subunit delta isoform (Homo sapiens, UniProt O00329).
T4 sequence (O00329 whole entry): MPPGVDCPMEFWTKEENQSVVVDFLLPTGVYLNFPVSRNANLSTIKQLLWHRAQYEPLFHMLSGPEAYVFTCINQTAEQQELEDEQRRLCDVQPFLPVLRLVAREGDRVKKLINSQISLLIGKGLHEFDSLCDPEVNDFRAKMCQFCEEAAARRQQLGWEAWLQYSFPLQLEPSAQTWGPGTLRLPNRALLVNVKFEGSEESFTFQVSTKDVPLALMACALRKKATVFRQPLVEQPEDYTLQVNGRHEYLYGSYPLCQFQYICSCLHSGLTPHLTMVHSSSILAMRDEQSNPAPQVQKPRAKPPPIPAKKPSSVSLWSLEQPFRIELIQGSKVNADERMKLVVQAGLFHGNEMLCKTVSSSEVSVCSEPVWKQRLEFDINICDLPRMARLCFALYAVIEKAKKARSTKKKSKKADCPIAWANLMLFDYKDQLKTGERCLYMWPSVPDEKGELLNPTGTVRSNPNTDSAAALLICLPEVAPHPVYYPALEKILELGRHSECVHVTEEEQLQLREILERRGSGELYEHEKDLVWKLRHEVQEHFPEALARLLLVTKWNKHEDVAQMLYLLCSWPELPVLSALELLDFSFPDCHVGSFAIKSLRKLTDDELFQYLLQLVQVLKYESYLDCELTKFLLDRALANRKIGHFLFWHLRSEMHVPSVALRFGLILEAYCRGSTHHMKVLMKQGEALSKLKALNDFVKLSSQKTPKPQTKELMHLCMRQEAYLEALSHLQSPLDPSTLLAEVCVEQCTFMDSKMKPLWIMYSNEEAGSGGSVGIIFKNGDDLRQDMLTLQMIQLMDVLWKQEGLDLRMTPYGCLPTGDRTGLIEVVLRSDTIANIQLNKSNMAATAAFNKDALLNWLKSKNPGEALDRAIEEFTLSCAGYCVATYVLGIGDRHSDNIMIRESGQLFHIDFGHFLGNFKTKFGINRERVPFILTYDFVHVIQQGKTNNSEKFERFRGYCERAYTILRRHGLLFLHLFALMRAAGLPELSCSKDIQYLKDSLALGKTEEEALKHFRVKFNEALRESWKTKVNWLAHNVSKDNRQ
Nature of the data set: Inhibition of PI3Kdelta (unknown origin) using phosphatidyl inositol as substrate measured after 60 mins by Alexa Fluor647-labelled ADP tracer based TR-FRET assay.

In data set [10] the target is T4, Phosphatidylinositol 4,5-bisphosphate 3-kinase catalytic subunit delta isoform. Nature of the data set: Inhibition of recombinant human myristoylated PI3Kdelta catalytic domain expressed in Rat1 cells assessed as reduction in Akt phosphorylation at […] residue after 1 hr by alpha screen Surefire assay. It is filed as cell-based.
Data set [11] is described as follows: Lipophilicity, log P of the compound by artificial membrane based assay. It is filed as physicochemical.
Data set [12] deals with T2, Phosphatidylinositol 4,5-bisphosphate 3-kinase catalytic subunit alpha isoform. Put plainly: Inhibition of recombinant PI3Kalpha (unknown origin) using phosphatidyl inositol/n-Octyl-glucoside as substrate measured after 30 mins by KinaseGlo assay.

Broadly, the IC50 is the concentration at which inhibition is half-maximal. Usually solubility (thermodynamic) stands for solubility found after equilibrating the solid with the medium. A word on the logP: it is the decadic logarithm of the partition coefficient of the neutral form, usually between octanol and water.

T1 sequence (P42338 whole entry, the tested form may be a part, canonical isoform): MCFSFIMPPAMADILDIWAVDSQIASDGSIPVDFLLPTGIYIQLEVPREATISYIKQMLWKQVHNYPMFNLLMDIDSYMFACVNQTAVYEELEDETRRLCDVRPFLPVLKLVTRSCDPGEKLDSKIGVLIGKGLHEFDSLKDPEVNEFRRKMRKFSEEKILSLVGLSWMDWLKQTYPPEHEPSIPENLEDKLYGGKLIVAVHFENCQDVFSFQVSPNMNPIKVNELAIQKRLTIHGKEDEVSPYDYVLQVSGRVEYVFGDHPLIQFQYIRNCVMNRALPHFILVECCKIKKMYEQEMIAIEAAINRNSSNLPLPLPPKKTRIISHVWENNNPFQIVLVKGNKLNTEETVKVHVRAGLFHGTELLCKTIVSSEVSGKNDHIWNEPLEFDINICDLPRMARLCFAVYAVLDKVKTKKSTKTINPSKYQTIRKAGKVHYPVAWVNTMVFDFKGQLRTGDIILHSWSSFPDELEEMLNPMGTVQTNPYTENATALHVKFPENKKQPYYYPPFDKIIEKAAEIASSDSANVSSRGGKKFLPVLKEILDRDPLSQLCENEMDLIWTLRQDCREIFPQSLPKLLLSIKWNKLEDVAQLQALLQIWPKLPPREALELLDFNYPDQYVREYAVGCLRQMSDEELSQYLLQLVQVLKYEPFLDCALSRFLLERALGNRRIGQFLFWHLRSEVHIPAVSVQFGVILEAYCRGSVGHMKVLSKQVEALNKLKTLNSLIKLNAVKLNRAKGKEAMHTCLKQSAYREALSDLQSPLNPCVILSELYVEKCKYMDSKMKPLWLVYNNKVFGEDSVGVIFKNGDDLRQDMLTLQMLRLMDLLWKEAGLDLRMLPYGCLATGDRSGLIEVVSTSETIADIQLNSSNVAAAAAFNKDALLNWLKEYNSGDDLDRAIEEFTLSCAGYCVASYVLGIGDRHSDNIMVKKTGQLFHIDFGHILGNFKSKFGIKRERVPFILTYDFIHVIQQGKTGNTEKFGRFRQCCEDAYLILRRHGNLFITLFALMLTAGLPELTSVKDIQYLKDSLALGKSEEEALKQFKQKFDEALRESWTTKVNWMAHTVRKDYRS

Take `COc1ncc(N2CCc3ncnc(O[C@H]4CCN(C(=O)C5CCOCC5)C4)c3C2)cc1C(F)(F)F`: the microsomal CLint in data set [1] was 149 µL/min/mg. Also, the IC50 in [2] was 3580 nM; in data set [3], 1330 nM; in [4] it was 3550 nM; in data set [5] it was 84 nM; in data set [6], 58 nM; in data set [8], greater than 9100 nM. For the same compound, the IC50 amounted to 28 nM in data set [9] and 37 nM in [10]. The compound also registered a solubility (thermodynamic) in [7] of 270 µM (≈ 137 µg/mL). The lipophilicity (logP) in data set [11] was 2.2.

Take `COc1ncc(N2CCc3ncnc(O[C@H]4CCN(C(=O)C5CCOCC5)C4)c3C2)cc1C`: the microsomal CLint in [1] came out at 60 µL/min/mg. Also, the IC50 in data set [2] was 6790 nM; in data set [3] it was 4150 nM; in data set [5], 98 nM; in data set [6], 92 nM; in data set [8], 6600 nM; in data set [9] it was 76 nM. The IC50 in [10] amounted to 143 nM. For the same compound, in [7], the thermodynamic solubility was greater than 1000 µM. Besides, the logP in [11] stood at 1.7.

`CCC(=O)N1CC[C@H](Oc2ncnc3c2CN(c2cnc(OC)c(C(F)(F)F)c2)CC3)C1`: in data set [1], the microsomal CLint is 160 µL/min/mg. The IC50 in data set [2] is 3110 nM; in [3] it was 1710 nM; in data set [4], 2600 nM; in data set [8], greater than 9100 nM; in [9], 27 nM; in data set [10] it was 131 nM. Besides, in data set [7], the solubility (thermodynamic) was found to be 80 µM (≈ 36.1 µg/mL). For the same compound, the logP in data set [11] was found to be 3.1.

As to `COc1ncc(N2CCc3ncnc(N[C@H]4CCN(C(=O)C5CCOCC5)C4)c3C2)cc1C`, the microsomal CLint in data set [1] was found to be 22 µL/min/mg. Besides, the 50% inhibitory concentration (IC50) in [2] came to 9870 nM; in [3] it was 2020 nM; in data set [5] it was 91 nM; in [6], 74 nM; in [8] it was 3290 nM; in data set [9], 30 nM. The IC50 in [10] turned out to be 358 nM. The compound also came in with a solubility (thermodynamic) in [7] greater than 1000 µM. In addition, the logP in data set [11] is 2.6.

For `COc1ccc(N2CCc3ncnc(-c4cccc(OC5CCN(C(C)=O)CC5)c4)c3C2)cn1`, the microsomal CLint in data set [1] was 197 µL/min/mg. In addition, the IC50 in data set [2] is greater than 10000 nM; in data set [3], 8940 nM; in data set [4], 9030 nM; in data set [12], 2020 nM; in data set [8], greater than 9100 nM; in data set [9], 83 nM. In addition, the IC50 in data set [10] was 374 nM. The compound also yielded a solubility (thermodynamic) in data set [7] greater than 1000 µM. For the same compound, in [11], the logP was 2.2.

As to `COc1ncc(N2CCc3ncnc(N[C@H]4CCN(C(=O)C5CCOCC5)C4)c3C2)cc1C(F)(F)F`, in data set [1], the microsomal CLint turned out to be 41 µL/min/mg. Moreover, the IC50 amounted to 3990 nM in [2]; 300 nM in [3]; 2150 nM in data set [4]; 15 nM in data set [5]; 16 nM in data set [6]; 44 nM in data set [12]. For the same compound, the IC50 was 1060 nM in data set [8] and 4 nM in data set [9]. Besides, the thermodynamic solubility in data set [7] stood at 240 µM (≈ 122 µg/mL). The logP in data set [11] was determined as 2.9.

For the compound `CCC(=O)N1CC[C@H](Oc2ncnc3c2CN(c2ccc(OC)nc2)CC3)C1`, the microsomal CLint in [1] was 35 µL/min/mg. In addition, the 50% inhibitory concentration (IC50) is greater than 10000 nM in [2]; 8940 nM in data set [3]; greater than 10000 nM in data set [4]; 6660 nM in data set [12]; greater than 9100 nM in [8]; 132 nM in data set [9]. Also, the concentration for half-maximal inhibition (IC50) in [10] is 5390 nM. In addition, the solubility (thermodynamic) in data set [7] was greater than 1000 µM. Also, in [11], the log partition coefficient (logP) turned out to be 2.2.

Consider `COc1ccc(N2CCc3ncnc(-c4cccc(C(=O)N5CCN(C(C)=O)CC5)c4)c3C2)cn1`, for which the microsomal CLint in data set [1] was found to be 91 µL/min/mg. For the same compound, the IC50 was greater than 10000 nM in data set [2]; greater than 9100 nM in [3]; greater than 10000 nM in [4]; 6940 nM in [12]; greater than 9100 nM in data set [8]; 65 nM in [9]. In addition, the IC50 in data set [10] worked out at 2630 nM. In addition, the thermodynamic solubility in data set [7] is greater than 1000 µM. In [11], the logP was 0.7.

For the compound `CCC(=O)N1CC[C@H](Nc2ncnc3c2CN(c2cnc(OC)c(C)c2)CC3)C1`, the IC50 is 7910 nM in [2]; 951 nM in data set [3]; 7410 nM in data set [4]; 87 nM in [5]; 73 nM in [6]. In data set [7], this compound had a thermodynamic solubility greater than 1000 µM. In data set [11], this compound gave a logP of 2.8.
